Paper PMC11974842 (bioRxiv, 2025)

Key:
Cia1 = conditions: via C-terminal tryptophan; ref [26]; cited from earlier work
HsCia2a = experiment: Affinity copurification of HsCia1 with HsCia2a; assay type: binding, Homo sapiens; conditions: strep-tagged HsCia1 bait, HsCia2a prey
In short: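 Recombinant human Cia1, wild-type or R65A variant, carries the strep tag as bait. Human Cia2a is the prey. Copurified proteins are compared between the two bait forms. Uncropped gels, including input samples and controls, accompany the analysis.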

[1] = Melting temperature by Thermofluor; assay type: physicochemical, Homo sapiens; conditions: R65W vs WT HsCia1
CtCia1-Cia2 = experiment: Affinity copurification of ScMet18 with CtCia1-Cia2; assay type: binding, Chaetomium thermophilum

For Viperin: CIA client, the “binding to Cia1” value (Cia1) is given as “binds Cia1 via Viperin’s C-terminal tryptophan”.

With “Hs R65WCia1: human Cia1 pathogenic variant implicated in a fatal neuromuscular disorder” the “interaction with HsCia2a” value (HsCia2a) was “strongly disrupted”, the “thermostability of HsCia1” value [1] was “without impacting Cia1’s thermostability” and the “thermostability of HsCia1” value ([1]; listed as R65W HsCia1) was “did not affect the stability of HsCia1 in vitro”.

B1: ScMet18: S. cerevisiae Met18 with N-terminal His6-SUMO tag (protein)
chain: MTPDELNSAVVTFMANLNIDDSKANETASTVTDSIVHRSIKLLEVVVALKDYFLSENEVERKKALTCLTTILAKTPKDHLSKNECSVIFQFYQSKLDDQALAKEVLEGFAALAPMKYVSINEIAQLLRLLLDNYQQGQHLASTRLWPFKILRKIFDRFFVNGSSTEQVKRINDLFIETFLHVANGEKDPRNLLLSFALNKSITSSLQNVENFKEDLFDVLFCYFPITFKPPKHDPYKISNQDLKTALRSAITATPLFAEDAYSNLLDKLTASSPVVKNDTLLTLLECVRKFGGSSILENWTLLWNALKFEIMQNSEGNENTLLNPYNKDQQSDDVGQYTNYDACLKIINLMALQLYNFDKVSFEKFFTHVLDELKPNFKYEKDLKQTCQILSAIGSGNVEIFNKVISSTFPLFLINTSEVAKLKLLIMNFSFFVDSYIDLFGRTSKESLGTPVPNNKMAEYKDEIIMILSMALTRSSKAEVTIRTLSVIQFTKMIKMKGFLTPEEVSLIIQYFTEEILTDNNKNIYYACLEGLKTISEIYEDLVFEISLKKLLDLLPDCFEEKIRVNDEENIHIETILKIILDFTTSRHILVKESITFLATKLNRVAKISKSREYCFLLISTIYSLFNNNNQNENVLNEEDALALKNAIEPKLFEIITQESAIVSDNYNLTLLSNVLFFTNLKIPQAAHQEELDRYNELFISEGKIRILDTPNVLAISYAKILSALNKNCQFPQKFTVLFGTVQLLKKHAPRMTETEKLGYLELLLVLSNKFVSEKDVIGLFDWKDLSVINLEVMVWLTKGLIMQNSLESSEIAKKFIDLLSNEEIGSLVSKLFEVFVMDISSLKKFKGISWNNNVKILYKQKFFGDIFQTLVSNYKNTVDMTIKCNYLTALSLVLKHTPSQSVGPFINDLFPLLLQALDMPDPEVRVSALETLKDTTDKHHTLITEHVSTIVPLLLSLSLPHKYNSVSVRLIALQLLEMITTVVPLNYCLSYQDDVLSALIPVLSDKKRIIRKQCVDTRQVYYELGQIPFE
modifications: left off: His6, N-terminal, state not stated | SUMO, N-terminal, state not stated
For B1, the “binding to CtCia1-Cia2” value (CtCia1-Cia2) was “can bind to CtCia1-Cia2”.
